Results on nine compounds are retold here after ChEMBL document CHEMBL1150125, “Antiplasmodial activity of alkaloids from various strychnos species” (J Nat Prod, 2002).

pIC50: −log10 of the molar value. Bounds are passed on as bounds.

Data set [1] in a line: Selectivity index, ratio of IC50 for human HCT116 cells to IC50 for moderately chloroquine-resistant Plasmodium falciparum FCB1-R/Colombia. The format is toxicity, cell-based, HCT-116. The following applies: HCT116 cells versus Plasmodium falciparum FCB1-R/Colombia, read-out: Ratio IC50. Summed up: (§1)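 Selectivity index = IC50 in HCT-116 cells / IC50 in P. falciparum. Cell IC50: 5000 HCT-116 cells per well with drug, DMSO controls, 72 h incubation, then WST-1 for 30 min at 37 °C. Absorbance read against a cell-free blank and expressed as percent of control. Two independent experiments, each in triplicate, means ± SEM.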

Data set [2] concerns Plasmodium falciparum. Put plainly: Antiplasmodial activity against chloroquine-resistant Plasmodium falciparum FCB1-R/Colombia by [3H]hypoxanthine uptake. The format is functional, organism-based. The method in brief: (§2)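 Asexual erythrocytic stages kept in continuous culture (Trager and Jensen method). Each sample run as eight 4-fold dilutions, final 20 to 0.0012 µg/mL, in duplicate. IC50 and IC90 derived; number of independent experiments per value given separately.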

Data set [3] relates to Plasmodium falciparum. Put plainly: Antiplasmodial activity against chloroquine-sensitive Plasmodium falciparum FCA 20/ Ghana by [3H]hypoxanthine uptake. The format is functional, organism-based. Summed up: as §2
For another data set, the system named is HCT-116. The data set is described as follows: Cytotoxicity against human HCT116 cells after 72 hrs by WST1 assay. The format is cell-based. The following applies: HCT-116, 72 h. Summed up:
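HCT-116 colon cancer cells were seeded at 5000 per well in medium containing the test drugs, with matched DMSO controls. After 72 h, WST-1 was added for 30 min at 37 °C. Absorbance was read against a cell-free medium plus WST-1 blank and expressed as percent of control. Two independent experiments were run, each in triplicate, and means ± SEM were calculated.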
Background: Tetrazolium assays rely on reduction of a dye to a coloured formazan, in cell work by metabolically active cells.

The test system of data set [4] is Plasmodium falciparum. The data set is described as follows: Antiplasmodial activity against chloroquine-resistant Plasmodium falciparum W2/Indochina by [3H]hypoxanthine uptake. It counts as functional, organism-based. Summed up:
as §2

Data set [5] is described as follows: Selectivity index, ratio of IC50 for human HCT116 cells to IC50 for chloroquine-sensitive Plasmodium falciparum FCA 20/ Ghana. As to conditions: HCT116 cells versus Plasmodium falciparum FCA 20/Ghana, read-out: Ratio IC50. It counts as toxicity, cell-based, HCT-116. Summed up:
as §1

The nature of data set [6]: Selectivity index, ratio of IC50 for human HCT116 cells to IC50 for chloroquine-resistant Plasmodium falciparum W2/Indochina. The format is toxicity, cell-based, HCT-116. The following applies: HCT116 cells versus Plasmodium falciparum W2/Indochina, read-out: Ratio IC50. Summed up:
as §1

The test system of data set [7] is Plasmodium falciparum. The data set is described as follows: Antiplasmodial activity against chloroquine-sensitive Plasmodium falciparum FCA 20/ Ghana at 50 uM. The following applies: read-out: INH.
Where [8] appears, read: Plasmodium falciparum, FCB1-R/Colombia.
Where [9] appears, read: Plasmodium falciparum, FCA 20/ Ghana.
Setting [10] is: Plasmodium falciparum, W2/Indochina.

For the compound `C/C=C1/CN2CCc3c([nH]c4ccccc34)[C@@H]2C[C@@H]1C1=CN2c3ccccc3[C@@]34CCN5CC6=CCO[C@@H]1[C@@H]([C@H]23)[C@H]6C[C@H]54` [LONGICAUDATINE], the selectivity ratio in data set [1] stood at 8.81; in data set [5], 4.59; in data set [6], 7.96. The negative logarithm of the IC50 (pIC50) is 6.25 with Plasmodium falciparum [2] (setting [8]), 6.01 in the data set on Plasmodium falciparum [3] (setting [9]), 5.31 in the data set on HCT-116 and 6.24 in the data set on Plasmodium falciparum [4] (setting [10]). For the same compound, the concentration for an effect of 90% (IC90) worked out at 3640 nM in the data set on Plasmodium falciparum [2] (setting [8]), 3870 nM with Plasmodium falciparum [3] (setting [9]) and 4830 nM in the data set with Plasmodium falciparum [4] (setting [10]).

`O=C1C[C@@H]2OCC=C3CN4[C@@H](C5=C[C@@H]6[C@@H]7N(C5=O)c5ccccc5[C@@]75CCN7C/C(=C/CO)[C@@H]6C[C@H]75)C[C@]56c7ccccc7N1[C@H]5[C@@H]2[C@H]3C[C@H]46` [STRYCHNOGUCINE B]: the selectivity ratio in data set [1] came out at 28.3; in data set [5] it was 24.3; in data set [6], 176. Also, the pIC50 in the data set on Plasmodium falciparum [2] (setting [8]) is 6.28; in the data set with Plasmodium falciparum [3] (setting [9]) it was 6.21; in the data set with HCT-116, 4.82; with Plasmodium falciparum [4] (setting [10]) it was 7.07. The IC90 in the data set on Plasmodium falciparum [2] (setting [8]) worked out at 2240 nM; in the data set on Plasmodium falciparum [3] (setting [9]) it was 3790 nM; with Plasmodium falciparum [4] (setting [10]) it was 358 nM.

With `C/C=C1/CN2[C@@H](C3=C[C@@H]4[C@@H]5N(C3=O)c3ccccc3[C@@]53CCN5C/C(=C/CO)[C@@H]4C[C@H]53)C[C@@]34c5ccccc5N5C(=O)CC=C([C@H]1C[C@H]23)[C@H]54`, the selectivity ratio in data set [1] worked out at 78.3; in data set [5], 19.1; in data set [6], 115. Moreover, the negative logarithm of the IC50 (pIC50) in the data set with Plasmodium falciparum [2] (setting [8]) is 6.68; in the data set with Plasmodium falciparum [3] (setting [9]) it was 6.07; in the data set on HCT-116, 4.79; in the data set on Plasmodium falciparum [4] (setting [10]), 6.85. For the same compound, the 90% effect concentration (IC90) was 1470 nM with Plasmodium falciparum [2] (setting [8]), 4350 nM in the data set on Plasmodium falciparum [3] (setting [9]) and 1350 nM in the data set on Plasmodium falciparum [4] (setting [10]).

On to `C/C=C1\CN2CC[C@]34c5ccccc5N5[C@@H]6O[C@H]([C@H]([C@H]53)[C@H]1C[C@H]24)N1c2ccccc2[C@]23CCN4C/C(=C/C)[C@H](C[C@H]42)[C@H]6[C@H]13` (stereo in doubt; 52) [MATOPENSINE], for which the selectivity ratio in data set [1] was 33.1; in data set [5], 9.59; in data set [6] it was 49.5. In addition, the negative logarithm of the IC50 (pIC50) is 6.44 in the data set with Plasmodium falciparum [2], 5.90 with Plasmodium falciparum [3], 4.92 with HCT-116 and 6.61 with Plasmodium falciparum [4]. Further, the IC90 in the data set on Plasmodium falciparum [2] is 4110 nM; with Plasmodium falciparum [3], 6630 nM; in the data set with Plasmodium falciparum [4] it was 7740 nM.

As to `CC` [ETHANE], the inhibition at 50 µM with Plasmodium falciparum [7] was under 30%.

As to `CC[C@H]1CN2CCC3c4ccc(O)c([C@@H]5CCCN5C)c4NC3[C@@H]2C[C@@H]1C[C@H]1c2[nH]c3ccccc3c2CCN1C` (stereo partly specified) [ISOSTRYCHNOPENTAMINE], the selectivity ratio in data set [1] came to 71.8; in data set [5] it was 62.3; in data set [6] it was 49.1. Also, the pIC50 in the data set with Plasmodium falciparum [2] (setting [8]) was 6.98; in the data set with Plasmodium falciparum [3] (setting [9]) it was 6.92; in the data set on HCT-116, 5.13; in the data set on Plasmodium falciparum [4] (setting [10]), 6.82. Further, the 90% effect concentration (IC90) with Plasmodium falciparum [2] (setting [8]) is 386 nM; in the data set on Plasmodium falciparum [3] (setting [9]) it was 450 nM; in the data set on Plasmodium falciparum [4] (setting [10]), 628 nM.

As for `C/C=C1\CN2CC[C@]34c5ccccc5N5[C@H]3[C@@H]([C@H]3O[C@@H]5[C@]5(OC)[C@@H]6N3c3ccccc3[C@@]63CCN6C/C(=C\C)[C@@H]5C[C@H]63)[C@H]1C[C@H]24`, the values for the selectivity ratio in data set [1], in data set [5] and in data set [6] were 15.9, 45.3 and 200, respectively. Moreover, the pIC50 in the data set with Plasmodium falciparum [2] (setting [8]) is 5.81; with Plasmodium falciparum [3] (setting [9]), 6.27; in the data set with HCT-116 it was 4.61; in the data set on Plasmodium falciparum [4] (setting [10]), 6.91. In addition, the IC90 with Plasmodium falciparum [2] (setting [8]) is 9520 nM; in the data set with Plasmodium falciparum [3] (setting [9]) it was 2530 nM; in the data set with Plasmodium falciparum [4] (setting [10]) it was 2840 nM.

In the case of `CC[C@H]1CN2CCC3c4ccccc4NC3[C@H]2C[C@@H]1C[C@@H]1NCCc2c1[nH]c1ccccc21` (stereo partly specified) [OCHROLIFUANINE E], the selectivity ratio in data set [1] was determined as 8.12; in data set [5], 20.7; in data set [6], 3. For the same compound, the negative-log IC50 (pIC50) in the data set on Plasmodium falciparum [2] (setting [8]) is 6.15; with Plasmodium falciparum [3] (setting [9]), 6.56; in the data set with HCT-116, 5.24; in the data set on Plasmodium falciparum [4] (setting [10]), 5.72. For the same compound, the 90% effect concentration (IC90) in the data set with Plasmodium falciparum [2] (setting [8]) was determined as 2420 nM; with Plasmodium falciparum [3] (setting [9]), 1490 nM; with Plasmodium falciparum [4] (setting [10]), 6760 nM.

With `CC[C@H]1CN2CCC3c4ccccc4NC3[C@@H]2C[C@@H]1C[C@H]1NCCc2c1[nH]c1ccccc21` (stereo partly specified) [OCHROLIFUANINE A], the selectivity ratio in data set [1] came to 60.7; in data set [5] it was 136; in data set [6], 32.8. Further, the negative logarithm of the IC50 (pIC50) was 6.58 in the data set with Plasmodium falciparum [2] (setting [8]), 6.93 in the data set with Plasmodium falciparum [3] (setting [9]), 4.79 with HCT-116 and 6.31 with Plasmodium falciparum [4] (setting [10]). The IC90 is 1020 nM with Plasmodium falciparum [2] (setting [8]), 495 nM in the data set on Plasmodium falciparum [3] (setting [9]) and 1380 nM with Plasmodium falciparum [4] (setting [10]).

One may read the pIC50 as the negative decadic logarithm of the IC50, by convention in mol/L. A high value points to a small IC50. For orientation: IC90 means the concentration at which the effect reaches the 90% level. A higher IC90 goes with weaker potency.
